This is a sample that favours compounds with a hit; in the whole collection about 0.95% have one here.
SUMO HTRF inh = inhibitors of in vitro SUMOylation cascade, primary screen, biochemical, HTRF, uHTS. SUMO-conjugating enzyme UBC9 (Homo sapiens), P63279. HTRF SUMOylation assay, SAE1/SAE2 + UBC9. inhibition, % at 35 µM. 290,000 compounds, 0.36% hits; in the data active = inhibition above about 50%, passing the limit was not always enough; inconclusive = no clear call, values can overlap the other calls
Diaphorase inh = diaphorase inhibitors and chemical oxidizers, primary screen, counter-screen for diaphorase-coupled primary assays, biochemical, uHTS, resorufin fluorescence | inhibition, % at 20 µM | 190,000 compounds, 0.69% hits | AID 1217, 2008 | diaphorase resazurin-to-resorufin fluorescence, NADH, 16 min; bacterial (C. kluyveri) enzyme, not human;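 active = primary screen inhibition at 20 µM above a set limit, cut at about 50% in these data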;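 note: plate controls were DMSO with full reaction for no effect and wells lacking NADH for full effect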
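Assay system – diaphorase enzyme from Clostridium kluyveri · Amount – diaphorase 0.14 U/mL (working solution) · Times – reaction incubation of 16 min at room temperature · Controls – No-NADH positive control and DMSO neutral control · Signal – resorufin fluorescence 544/590 nm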
G6PDH CS = L. mesenteroides G6PDH inhibitors, counter-screen for G6PDH-coupled screening assays, biochemical, Leuconostoc mesenteroides enzyme. AID 1020, 2008. Purified L. mesenteroides G6PDH, diaphorase/resazurin coupled fluorescence, 45 min. 200,000 compounds, 0.12% hits. inhibition, % at 5 µM; in the data active = inhibition above about 50%
HKDC1 inh = HKDC1 hexokinase inhibitors, primary screen, biochemical, fluorescence, uHTS; recombinant HKDC1, G6PDH/diaphorase resazurin coupled fluorescence; inhibition, % at 20 µM; Q2TB90; 340,000 compounds, 0.16% hits;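 active = inhibition above about 35% when tested at 20 µM, limit read from the data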;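 note: plate controls were DMSO wells with enzyme for no effect and DMSO wells lacking enzyme for full effect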
Target sequence (Q2TB90 whole entry, looked up): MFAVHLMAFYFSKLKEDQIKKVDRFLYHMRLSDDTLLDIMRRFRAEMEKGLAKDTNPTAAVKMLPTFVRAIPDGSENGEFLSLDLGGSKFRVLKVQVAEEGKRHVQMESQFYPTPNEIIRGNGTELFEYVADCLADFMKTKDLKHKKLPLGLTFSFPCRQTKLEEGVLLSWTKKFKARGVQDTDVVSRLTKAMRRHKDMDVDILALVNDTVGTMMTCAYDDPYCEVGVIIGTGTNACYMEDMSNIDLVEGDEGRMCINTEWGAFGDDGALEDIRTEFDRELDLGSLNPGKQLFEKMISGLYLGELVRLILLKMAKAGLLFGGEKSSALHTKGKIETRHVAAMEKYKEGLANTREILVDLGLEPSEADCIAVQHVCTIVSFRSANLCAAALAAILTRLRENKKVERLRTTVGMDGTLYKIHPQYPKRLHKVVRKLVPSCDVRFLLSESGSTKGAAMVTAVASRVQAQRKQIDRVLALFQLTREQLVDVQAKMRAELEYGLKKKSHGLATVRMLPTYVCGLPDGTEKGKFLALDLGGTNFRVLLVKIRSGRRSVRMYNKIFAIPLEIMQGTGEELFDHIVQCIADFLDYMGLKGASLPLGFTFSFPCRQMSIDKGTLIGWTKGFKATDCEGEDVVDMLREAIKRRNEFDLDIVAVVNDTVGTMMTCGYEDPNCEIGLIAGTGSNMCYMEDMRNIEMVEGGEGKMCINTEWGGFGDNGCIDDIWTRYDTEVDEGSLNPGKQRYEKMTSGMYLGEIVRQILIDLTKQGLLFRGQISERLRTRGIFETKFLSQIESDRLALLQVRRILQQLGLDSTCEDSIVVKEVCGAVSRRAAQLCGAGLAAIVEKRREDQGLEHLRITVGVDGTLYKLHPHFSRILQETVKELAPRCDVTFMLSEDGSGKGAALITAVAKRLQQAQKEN
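Test system: HK5 enzyme. Quantity: 5 µg/mL HK5 final. Reagent: glucose and ATP substrates. Schedule: 90 min reaction incubation at room temperature, dark. Technique: resazurin-to-resorufin fluorescence via G6PDH and diaphorase coupling, 525/613 nm. Control set: DMSO wells with and without enzyme mix.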
p97 ATPase inh = inhibitors of human p97 ATPase, primary screen, biochemical | Transitional endoplasmic reticulum ATPase (Homo sapiens), P55072 | recombinant p97 ATPase, Kinase-Glo ATP luminescence, 3 h | inhibition, % at 8 µM | 220,000 compounds, 0.42% hits | AID 1481, 2009; in the data active = inhibition above about 15%;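 note: 0% = DMSO vehicle and 100% = wells lacking enzyme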
HKDC1 act conf = HKDC1 hexokinase activators, confirmation, biochemical, single concentration; shares compounds with HKDC1 inh; recombinant HKDC1, G6PDH/diaphorase resazurin fluorescence; active compounds read low; inhibition, % at 20 µM; 740 compounds, 14% hits;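 active = inhibition at or below a set negative limit, negative inhibition meaning the enzyme was activated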
Numbers without * were called inactive.

Cc1cc(Br)ccc1SCC(=O)OC/C(O)=C(\C#N)c1nc2ccccc2[nH]1 was read as SUMO HTRF inh 48.4, HKDC1 inh -6.3 and p97 ATPase inh 6.6.
`Cc1ccc(C2=NNC(=Nc3ccc(F)cc3)SC2)cc1` gave SUMO HTRF inh -17.1, Diaphorase inh 16.3, G6PDH CS 3.7, HKDC1 inh -69.6, p97 ATPase inh 1.7 and HKDC1 act conf -80.0*.
COc1cc(CN2CCCC(N3CCN(c4ccccc4C)CC3)C2)ccc1O (centres undefined) was read as SUMO HTRF inh 11.1 and HKDC1 inh 8.5.
For O=C1/C(=C\c2cccnc2)SC(=S)N1c1ccc(F)cc1 the results were SUMO HTRF inh -4.4, Diaphorase inh -17.6, G6PDH CS 1.3, HKDC1 inh -6.9 and p97 ATPase inh 4.2.
Cc1nnc(SCC2=C(C(=O)O)N3C(=O)C(NC(=O)c4cccc(F)c4F)C3SC2)s1 (centres undefined) was read as SUMO HTRF inh 18.4, Diaphorase inh 10.8, G6PDH CS 7.5, HKDC1 inh -4.9 and p97 ATPase inh -0.6.
`COc1cc2c(C#N)c(N3CCN(c4ccccc4OC)CC3)nc(N)c2c(N)n1` gave SUMO HTRF inh 95.9, Diaphorase inh 49.7, G6PDH CS -35.2, HKDC1 inh 10.8 and p97 ATPase inh 7.0.
For COc1cc(C(=O)NC(=S)Nc2cccc(-c3cc4ccccc4oc3=O)c2)cc(OC)c1OC the results were SUMO HTRF inh -23.3, Diaphorase inh 15.4, G6PDH CS 0.0, HKDC1 inh -2.7 and p97 ATPase inh -2.7.
`O=C(NC1CCC(CC2CCC(NC(=O)C(Cl)Cl)CC2)CC1)C(Cl)Cl` (centres undefined) gave SUMO HTRF inh 27.5 and HKDC1 inh -7.5.
Screening COC(=O)CCC(=O)OC1(C)C(=O)C2=COC(c3ccc(OC)cc3)=CC2=C(Br)C1=O (centres undefined) returned SUMO HTRF inh -8.3, HKDC1 inh 36.7* and HKDC1 act conf -0.2.
Screening CCCCN1C(=O)C(NC(C)=O)c2cc(Br)ccc21 (centres undefined) returned SUMO HTRF inh 3.0, Diaphorase inh 8.5, G6PDH CS 1.9, HKDC1 inh -3.1 and p97 ATPase inh -0.2.
Screening Cc1cccc(N(C(=O)c2snc(C(N)=O)c2N)C(C(=O)NC2CCCC2)c2ccco2)c1 (centres undefined) returned SUMO HTRF inh -12.8 and HKDC1 inh -4.3.
COc1ccc(C2=CC3=C(Br)C(=O)C(C)(OC(=O)C4CCCC4)C(=O)C3=CO2)cc1 (centres undefined) was read as SUMO HTRF inh 7.6, HKDC1 inh 52.8* and HKDC1 act conf -18.1.
`CC1=NNC(=O)/C1=C\c1cn(-c2ccccc2)nc1-c1ccc(Cl)cc1` gave SUMO HTRF inh -105.3, Diaphorase inh 14.0, G6PDH CS 2.1, HKDC1 inh 37.2*, p97 ATPase inh -0.5 and HKDC1 act conf 1.8.
OCCNc1c2ccccc2nc2c(F)c(F)c(F)c(F)c12 was read as SUMO HTRF inh 9.0, Diaphorase inh 16.7, G6PDH CS -12.7, HKDC1 inh -5.7 and p97 ATPase inh 12.0.
Screening O=[N+]([O-])c1ccc(N/N=C/c2ccc(O)c(O)c2O)c(S(=O)(=O)N2CCOCC2)c1 returned SUMO HTRF inh 40.3, Diaphorase inh 88.0*, G6PDH CS 24.5, HKDC1 inh 38.2*, p97 ATPase inh 7.0 and HKDC1 act conf 8.7.
`CCc1ccc(C2=NNC(=Nc3cccc(S(=O)(=O)N(C)C)c3)SC2)cc1` gave SUMO HTRF inh -17.4, Diaphorase inh 11.0, G6PDH CS 4.9, HKDC1 inh -177.3, p97 ATPase inh 1.6 and HKDC1 act conf -140.7*.
For Cc1cc(C)c(S(=O)(=O)/N=C2\C=C(NS(=O)(=O)c3ccccc3)C(=O)c3ccccc32)c(C)c1 the results were SUMO HTRF inh 19.4 and HKDC1 inh 19.3.
CC(=O)NCCc1nc(-c2ccc(Cl)cc2)no1 was read as HKDC1 inh -1.2.
`COc1ccc(NC(=O)c2ccccc2NS(=O)(=O)c2ccc(CNC(C)=O)cc2)c(OC)c1` gave SUMO HTRF inh 4.2 and HKDC1 inh -0.4.
Screening CCOC(=O)C1CCCN(C(=O)c2cccc(S(=O)(=O)N(C)c3ccc(C)cc3)c2)C1 (centres undefined) returned HKDC1 inh -4.0.
`O=C(Nc1ccc(N2CCCC2)cc1)c1cccc(-c2cc3ccccc3oc2=O)c1` gave SUMO HTRF inh 32.0, Diaphorase inh -27.4, G6PDH CS -21.4, HKDC1 inh -40.2, p97 ATPase inh 3.3 and HKDC1 act conf -24.8*.
Screening O=C1C=C(c2cccc(CO)c2)C[C@@H](c2ccc(F)cc2)C1 returned HKDC1 inh -5.5.
For CCCC(=O)Nc1ccc(C(N)=O)cc1 the results were SUMO HTRF inh 8.9, Diaphorase inh 2.3, G6PDH CS -0.3, HKDC1 inh -6.8 and p97 ATPase inh 2.4.
CCc1ccc(N2CC(C(=O)N/N=C/c3ccccc3OC)CC2=O)cc1 (centres undefined) was read as SUMO HTRF inh -7.5 and HKDC1 inh -1.8.
Screening O=c1c(O[C@@H]2O[C@H](CO)C(O)C2O)c(-c2ccc(O)c(O)c2)oc2cc(O)cc(O)c12 (some centres undefined) returned HKDC1 inh 0.2.
CCOc1ccc(NC(=O)c2cccc(NC(C)=O)c2)cc1S(=O)(=O)N1CCCC1 was read as HKDC1 inh -2.8.
CN(c1ccc(C(=O)N2CCN(Cc3ccccc3)CC2)cc1)S(=O)(=O)c1ccccc1 was read as SUMO HTRF inh -6.1, HKDC1 inh -75.7 and HKDC1 act conf -24.2.
CCOC(=O)c1c(C)n(C)c2cc(OCCN(CC)CC)ccc12 was read as SUMO HTRF inh 18.7, Diaphorase inh 17.7, G6PDH CS 2.3, HKDC1 inh 0.3 and p97 ATPase inh 3.7.
Cc1cc(C(=O)NC(C)CCc2ccccc2)ccc1[N+](=O)[O-] (centres undefined) was read as SUMO HTRF inh 6.6 and HKDC1 inh -4.0.
For CC(=O)NC1C(=O)N(CCN2CCOCC2)c2ccc(F)cc21 (centres undefined) the results were HKDC1 inh 79.3* and HKDC1 act conf 61.1.
Screening O=S(=O)(c1ccc(NC(=S)NN=C(Cc2ccccc2)Cc2ccccc2)cc1)N1CCOCC1 returned SUMO HTRF inh 5.5, Diaphorase inh 28.0, G6PDH CS 1.6, HKDC1 inh -47.1, p97 ATPase inh -2.2 and HKDC1 act conf -43.9*.
COc1ccc2[nH]c3c4c(ccc3c2c1)C(=O)C=CC4=O was read as SUMO HTRF inh 13.3, HKDC1 inh 51.1*, p97 ATPase inh 11.6 and HKDC1 act conf 32.9.
CC(=NNc1nc2ccccc2o1)c1cc2ccccc2cn1 was read as HKDC1 inh -47.7 and HKDC1 act conf -77.2*.
Screening CC(CCc1ccccc1)NC(=O)CCC(=O)N1CCC(C(=O)O)CC1 (centres undefined) returned SUMO HTRF inh 3.2 and HKDC1 inh -9.5.
